Screening data: PubChem BioAssay, several laboratories
Rows were chosen to be rich in hits. Some 5.4% of all compounds tested hit in one or more screens of this group.
PLAP act = activators of human placental alkaline phosphatase; 96,000 compounds, 1.2% hits; P05187; purified PLAP enzyme, luminescent substrate read-out; active compounds read high; activation fold at 20 µM; in the data active = activation fold above about 2
HePTP inhibitor = inhibitors of human HePTP phosphatase; P35236; recombinant HePTP phosphatase activity, OD absorbance; inhibition, % at 20 µM; 110,000 compounds, 0.64% hits; AID 521; in the data active = inhibition above about 50%;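 also: plate controls were vehicle for no effect and reference inhibitor for full effect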
Target sequence (P35236 whole entry, looked up): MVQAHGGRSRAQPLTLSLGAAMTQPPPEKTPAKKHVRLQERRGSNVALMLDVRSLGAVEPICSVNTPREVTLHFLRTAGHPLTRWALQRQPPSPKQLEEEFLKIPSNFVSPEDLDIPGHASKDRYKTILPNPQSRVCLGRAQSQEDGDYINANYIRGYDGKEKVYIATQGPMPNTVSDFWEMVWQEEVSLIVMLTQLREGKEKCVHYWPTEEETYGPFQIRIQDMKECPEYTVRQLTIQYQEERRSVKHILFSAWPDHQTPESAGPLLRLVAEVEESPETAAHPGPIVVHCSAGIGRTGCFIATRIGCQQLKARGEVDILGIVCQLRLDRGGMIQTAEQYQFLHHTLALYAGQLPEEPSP
PostGolgi ctrl = yeast control strain growth, post-Golgi counter-screen; efflux-deficient yeast background strain, growth absorbance A615, 16 h; inhibition, % at 10 µM; 98,000 compounds, 5% hits; AID 738
PostGolgi yeast = growth inhibition of a yeast mutant, post-Golgi transport screen. post-Golgi transport phenotypic cell assay. inhibition, % at 10 µM. 98,000 compounds, 0.9% hits. AID 739;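 also: yeast cells grown in 1536-well plates; yeast grown about 18 h at 30C before absorbance read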
tolC growth inh = growth inhibitors of E. coli BW25113 tolC mutant | OD615 | growth inhibition, % at 10 µM (by protocol) | 65,000 compounds, 2.2% hits | AID 573;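 active = growth inhibition at or above a cutoff equal to the mean over every tested compound plus 3 SD, cut at about 60% in these data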;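 also: growth measured after 20 h incubation at 37 °C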
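Test system: E. coli BW25113 ΔtolC::kan bacteria | Medium: Kanamycin-containing LB broth (50 µg/mL) | Dosing: One dose of 10 µM final | Times: 20 h incubation with compound, 37 °C | Detection: Optical density read at 615 nm | Read-out basis: Percent growth inhibition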
E coli WT exp = blocks growth of wild type E. coli BW25113; AID 710; 98,000 compounds, 0.15% hits; OD600 absorbance; growth inhibition, % at 100 µM;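 active = growth inhibition above about 50% at one test dose, limit read from the data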;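 also: growth measured after 20 h incubation at 37 °C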
An asterisk follows results filed as active; . = no result given. Rule as the data show it, unless noted: active = inhibition above about 30%; inactive = the rest.

SMILES	PLAP act	HePTP inhibitor	PostGolgi ctrl	PostGolgi yeast	tolC growth inh	E coli WT exp
Cc1[nH]nc2c1C1(C(=O)Nc3ccc([N+](=O)[O-])cc31)C(C#N)=C(N)O2 (stereo not given)	1.2	.	14.6	6.8	.	6.0
CCCCCCOC(=O)c1ccc(NC(=O)c2cc(OC)c(OC)c(OC)c2Br)cc1	2*	.	13.8	-5.6	.	-13.0
C=COCCNC(=O)C(=O)Nc1ccccc1OCC	.	2.5	.	.	.	.
COC(=O)c1c(NC(=O)c2ccc([N+](=O)[O-])c(C)c2)sc2c1CCCCCC2	.	-13.8	.	.	.	.
COc1ccccc1N(CC(=O)N/N=C\c1c(O)ccc2ccccc12)S(=O)(=O)c1ccccc1	.	2.6	.	.	.	.
CCNc1nc(NC(C)C)nc(OCCNS(=O)(=O)c2cc(C)ccc2C)n1	1	0.0	2.9	-3.1	24.6	6.0
Cc1cc(NCCN2CCOCC2)n2nc(C)c(-c3ccc(Cl)cc3)c2n1	1.8	10.9	33.5*	46.7*	14.1	-4.0
Brc1ccccc1-c1nnc2sc(Cc3ccccc3)nn12	1.2	2.5	25.1	8.5	45.0	-1.0
O=C(O)CSc1nnc(CNc2ccc(Cl)cc2)n1Cc1ccccc1	1.5	0.8	-12.1	-0.5	3.9	-4.0
CCC(C)n1cnc2c(c1=O)c1nc3ccccc3nc1n2Cc1ccc(OC)cc1 (stereo not given)	1.1	.	36.0*	-4.6	.	-11.0
CC1CCCN(C(C(=O)Nc2ccc3c(c2)OCCO3)c2ccccc2)C1 (stereo not given)	1.2	11.0	12.5	-5.6	4.3	0.0
NS(=O)(=O)c1ccc(NC(=O)/C(=C\c2ccc(Br)cc2)NC(=O)c2ccccc2)cc1	.	11.2	.	.	.	.
CCCC1=NN2C(=N)/C(=C/c3cc(OC)ccc3OC)C(=O)N=C2S1	.	-3.6	.	.	.	.
CCC(=O)Nc1ccc(NC(=O)c2ccc(OC)cc2)cc1	.	3.8	.	.	.	.
CCc1cc2c(=O)c(-c3nc4ccccc4n3C)c(C)oc2c(CN2CCN(CCO)CC2)c1O	1.1	0.0	-1.1	52.0*	-6.9	0.0
CSc1ncc(Cl)c(C(=O)Nc2nnc(SC/C=C/c3ccccc3)s2)n1	2.3*	.	11.9	2.2	.	-28.0
CCCN(CCC)C(=O)Cn1c2ccccc2c2nc(=O)cc(C)n21	1.3	.	0.1	0.0	.	1.0
CCn1cc(/C=C2\C(=O)NC(=O)N(c3ccccc3)C2=O)c2ccccc21	.	-6.9	.	.	.	.
Oc1c(Br)ccc(Cl)c1C=Nc1cccc2nsnc12	.	5.6	.	.	.	.
C=CCC1NC2(CCCCC2)Cc2cc(OC)c(OC)cc21 (stereo not given)	.	5.5	.	.	.	.
CC1(C)CC(=O)c2cc(C(=O)NCCO)c(=O)n(-c3ccccc3)c2C1	.	4.5	.	.	.	.
COc1ccc(OC)c(NC2=C(Cl)C(=O)N(c3ccc(Br)cc3)C2=O)c1	.	-7.9	.	.	.	.
Cc1c(/C=C/c2nc3ccccc3c(=O)n2-c2ccc([N+](=O)[O-])cc2)c2ccccc2n1C	.	80.6*	.	.	.	.
Cc1cc(C(=O)CSc2nc3ccc(Cl)cc3[nH]2)c(C)n1C	2.1*	-3.6	84.4*	55.2*	11.6	-12.0
CC1(C)COCN1S(=O)(=O)c1ccc(C(=O)Nc2nnc(-c3ccc(Cl)s3)o2)cc1	.	8.9	17.8	4.7	99.1*	6.0
SMILES	PLAP act	HePTP inhibitor	PostGolgi ctrl	PostGolgi yeast	tolC growth inh	E coli WT exp
CCN(CC)c1ccc(C=C(C#N)C#N)c(OC)c1	.	1.5	.	.	.	.
O=C(CCC1CCCCC1)Nc1ncn[nH]1	2*	6.1	7.7	1.5	-6.2	-10.0
CCc1ccc2oc(-c3cc(N=Cc4cccc(OC)c4O)ccc3O)nc2c1	1.3	8.4	33.4*	8.6	5.2	-6.0
c1ccc(Nc2nc(N3CCCC3)nc(N3CCCC3)n2)cc1	0.7	.	69.7*	8.2	.	-2.0
COc1cccc(-c2nnc(NC(=O)/C=C/c3ccccc3)s2)c1	.	-6.6	.	.	.	.
CCN(CC)c1nc(N)nc(N(c2ccccc2)c2ccccc2)n1	1	.	53.3*	-8.4	.	-2.0
Cc1cccc(NC(=O)c2cc(NC(=O)C3CCCCC3C(=O)O)ccc2N2CCCCC2)c1 (stereo not given)	.	0.3	23.1	-0.6	76.5*	-1.0
COc1ccc(CCNC(=O)c2cc(-c3ccc(C)c(C)c3O)n[nH]2)cc1OC	2.1*	.	6.4	-3.1	.	-5.0
CCc1ccc(NC(=O)c2ccc3nc(N)sc3c2)cc1	0.8	.	1.0	14.7	.	2.0
O=C(CC(=O)Nc1cccc(C(F)(F)F)c1)Nc1cccc(C(F)(F)F)c1	.	98.8*	.	.	.	.
C#CCn1cc(/C=C2\C(=O)NC(=O)N(c3ccc(C)cc3)C2=O)c2ccccc21	.	85.4*	.	.	.	.
Cc1cccc(NC(=O)c2cc([N+](=O)[O-])ccc2Cl)c1C	.	-7.4	.	.	.	.
CCC(C)(C)NC(=O)CN(C(=O)CCC(=O)Nc1ccccn1)c1ccc(F)c(Cl)c1	1.8	.	1.1	41.0*	.	2.0
O=C1CC(O)(C(F)(F)F)Oc2c1ccc1ccccc21 (stereo not given)	1.1	4.4	36.8*	4.5	96.6*	35.0
O=C(CN(Cc1ccccc1)S(=O)(=O)c1ccc(Br)cc1)NCc1ccccn1	.	6.8	.	.	.	.
O=C1NC(=S)S/C1=C\c1cccc(OS(=O)(=O)c2cccc([N+](=O)[O-])c2)c1	.	-4.7	.	.	.	.
COc1ccc(C(=O)/C=C\Nc2ccc([N+](=O)[O-])cc2)cc1	.	-1.6	.	.	.	.
O=C(O)c1ccc(-c2ccc(/C=C3\SC(=S)N(c4ccc([N+](=O)[O-])cc4)C3=O)o2)cc1	.	102.6*	.	.	.	.
N#CC1=C(N)N(c2ccccc2)C(c2cccc([N+](=O)[O-])c2)C1(C#N)C#N (stereo not given)	0.8	.	1.5	6.1	.	0.0
CC(C)c1cc(=O)oc2c3c4c(cc12)CCCN4CCC3	2*	6.0	-1.1	12.7	22.8	1.0
COc1ccc(-c2cc(-c3ccccc3)n[nH]2)c(O)c1	.	5.2	.	.	.	.
Cc1ccc(C)c(Nc2ncnc3nc[nH]c23)c1	2.4*	-1.8	1.4	-8.0	-6.1	7.0
COC(=O)c1cc(-c2ccc(OC)cc2)nc2ccc(Br)cc12	.	4.1	.	.	.	.
CCOC(=O)COc1ccc(-c2nc3sc4c(c3c(=O)[nH]2)CCCC4)cc1OC	.	11.1	.	.	.	.
COc1cc(NC(=O)c2ccccc2OC)ccc1NC(=O)c1ccco1	.	2.2	.	.	.	.
SMILES	PLAP act	HePTP inhibitor	PostGolgi ctrl	PostGolgi yeast	tolC growth inh	E coli WT exp
COc1ccc(N(Cc2ccc(C(=O)Nc3ccc(OC)c(OC)c3)cc2)S(=O)(=O)c2ccccc2)cc1	.	4.3	.	.	.	.
Fc1cccc(-c2cc3nc4c(c(NCc5ccco5)n3n2)CCCC4)c1	1	.	49.4*	3.1	.	-6.0
Cc1cccc(OCC(O)CN2C(=O)NC(C)(C)C2=O)c1 (stereo not given)	.	103.6*	.	.	.	.
CCc1cc2cc(C(=O)N3CCN(Cc4ccccc4)CC3)sc2s1	1.5	8.9	34.7*	18.4	98.1*	-7.0
Cc1cc(C)n2nc(C(=O)NCc3ccccc3)cc2n1	1.1	-8.0	2.9	42.9*	0.6	4.0
CCCn1nnc(NC(=O)COc2ccc(C3CCCCC3)cc2)n1	1	2.8	9.1	3.3	100.0*	2.0
CCOC(=O)C1CCCN(S(=O)(=O)c2cc(OCC(N)=O)c(C)cc2Cl)C1 (stereo not given)	1.5	0.2	33.1*	-0.5	17.4	-2.0
